Screening data: PubChem BioAssay, Sanford-Burnham Center for Chemical Genomics
mIAP activ: mouse IAP activation; muIAP, CDP-Star luminescence, 30 min; stronger effect = higher value; 1 = vehicle-only enzyme signal, 0 = enzyme-free wells; activation factor at 10 µM; 330,000 compounds, 0.24% hits; AID 2805;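 active = activation factor of at least 2 at 20 µM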
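Assay system: mouse IAP enzyme; Reagent: CDP-Star chemiluminescent phosphatase substrate; Compound: DMSO-dissolved test compounds; Incubation: 30 min, room temperature; Technique: luminescence from enzymatic CDP-Star hydrolysis; Controls: DMSO-only wells and no-enzyme negative control.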
bIAP activator: increases bovine intestinal alkaline phosphatase activity; purified bovine IAP, CDP-star luminescence, 30 min; stronger effect = higher value; fold of DMSO-control signal, blank-subtracted; activation factor at 20 µM; 200,000 compounds, 0.17% hits; AID 1016;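 active = activation factor of 2 or more at 20 µM, a signal rise over negative controls twice the positive control's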
bIAP inh: blocks bovine intestinal alkaline phosphatase activity. purified bovine IAP, CDP-star luminescence, 30 min. inhibition, % at 20 µM. 190,000 tested, under 10 active. AID 1019;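 active = over 50% inhibition of intestinal alkaline phosphatase at 20 µM in the single-dose screen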
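System: Purified bovine intestinal alkaline phosphatase (IAP) enzyme | Input: IAP diluted 1/65,000,000 in the well | Also added: CDP-star chemiluminescent phosphatase substrate, 30 µM final | Dosing: 20 µM single dose | Times: Enzyme reaction for 30 min at room temperature | Detection: Luminescence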
mIAP block: blocks mouse intestinal alkaline phosphatase. AID 2806. purified mouse IAP, CDP-Star luminescence, 30 min. inhibition, % at 10 µM. 330,000 compounds, 0.2% hits;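 active = inhibition of at least 40% at 10 µM in the primary screen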;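 also: plate controls were DMSO with enzyme for no effect and no enzyme wells for full effect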
hIAP act: human IAP activation. purified human IAP, CDP-Star luminescence, 30 min; stronger effect = higher value; 1 = vehicle-only enzyme, 0 = enzyme-free background. AID 2524. activation factor at 10 µM. P09923. 330,000 compounds, 0.16% hits;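 active = activation factor of the enzyme at least 2-fold when tested at 20 µM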
Target sequence (P09923 whole entry, looked up): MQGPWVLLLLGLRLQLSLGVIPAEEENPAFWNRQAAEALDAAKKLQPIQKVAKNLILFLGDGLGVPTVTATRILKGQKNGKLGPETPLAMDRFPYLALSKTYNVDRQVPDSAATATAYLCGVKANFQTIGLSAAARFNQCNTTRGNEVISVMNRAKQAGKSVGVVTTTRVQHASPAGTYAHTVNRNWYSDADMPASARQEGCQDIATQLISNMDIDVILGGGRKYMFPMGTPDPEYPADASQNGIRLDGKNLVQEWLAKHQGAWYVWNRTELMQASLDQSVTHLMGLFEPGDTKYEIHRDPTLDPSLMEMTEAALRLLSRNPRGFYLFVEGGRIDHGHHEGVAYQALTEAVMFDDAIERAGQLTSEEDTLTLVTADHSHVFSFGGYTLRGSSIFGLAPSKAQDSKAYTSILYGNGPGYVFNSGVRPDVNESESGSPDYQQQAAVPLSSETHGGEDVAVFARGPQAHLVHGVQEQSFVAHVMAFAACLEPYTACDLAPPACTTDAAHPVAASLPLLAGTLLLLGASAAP
hIAP inh: human IAP inhibition. AID 2544. inhibition, % at 10 µM. purified IAP, CDP-Star luminescence, 30 min. 330,000 compounds, 0.12% hits. P09923;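 active = inhibition reaching a set limit with compound at 10 µM in the primary screen, cut at about 35% in these data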;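 also: plate controls were DMSO wells with enzyme for no effect and no-enzyme buffer wells for full effect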
hIAP act confirm: human IAP activation confirmation; shares compounds with hIAP act; purified IAP, CDP-Star luminescence, 30 min; stronger effect = lower value; activation (%Activity, negative = activation), % at 8.3 µM; 880 compounds, 10% hits;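 active = at least twofold enzyme activation in any of six single-dose repeats, which the averaged readout prints as negative percent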
Numbers without * were called inactive; · = not tested or not shown. Hits are enriched below; roughly 0.77% of the tested compounds scored in any of these assays.

SMILES	mIAP activ	bIAP activator	bIAP inh	mIAP block	hIAP act	hIAP inh	hIAP act confirm
CCOc1ccc(C(=O)NC(C(=O)NCC(c2cccs2)N(C)C)C(C)C)cc1 (centres undefined)	1.1	·	·	-12	1	-3	·
C#CCOCCOCCOCCNc1nc(N2CCN(C(=O)CCCCCCCCCCNC(=O)[C@H](CCCCN)n3cc(CCCC(=O)O)nn3)CC2)nc(N2CCN(C(=O)CCCCCCCCCCNC(=O)[C@@H]([C@H](C)O)n3cc(C)nn3)CC2)n1	1.2	·	·	-19	1	-5	·
Cc1cc(C(=O)Nc2ccccc2Cl)c2ccccc2n1	1	·	·	-3	0.62	38*	6
COc1ccc(S(=O)(=O)N(C)C[C@H]2Oc3ccc(NC(=O)Cc4ccccc4)cc3C(=O)N([C@H](C)CO)C[C@@H]2C)cc1	1.3	·	·	-28	1	-1	·
CSCCC(NS(=O)(=O)c1ccccc1F)C(=O)NNC(=O)c1csc(N2CCOCC2)n1 (centres undefined)	0.71	·	·	29	2.6*	-164	72
O=C(O)COn1c(-c2ccc(Cl)cc2)nc2ccc(Cl)cc21	0.96	0.9	7	4	2.2*	-116	27
Nc1nc(SCC(=O)N2CCCc3ccccc32)n[nH]1	0.97	·	·	3	0.95	5	·
CCCn1c(SCCc2ccccc2)nc2c1c(=O)[nH]c(=O)n2C	0.98	0.9	8	2	0.83	17	·
Cc1nn(-c2ccccc2C(F)(F)F)c(=O)c2noc(C)c12	1	·	·	-5	1.1	-8	·
Cc1ccc(NC(=O)c2cccc(S(=O)(=O)N3CCN(C)CC3)c2)cc1F	0.96	·	·	4	1	-2	·
COc1ccc(CN(CC(=O)NCc2ccc(F)cc2)C(=O)CCC(=O)Nc2ccccn2)cc1	0.93	·	·	7	0.95	5	·
C[C@@H](NC(=O)c1[nH]cnc1C(=O)Nc1ccon1)c1ccccc1	0.86	·	·	14	2.1*	-107	-80*
O=C(N/N=C/c1cccs1)c1cc(-c2ccc(Cl)s2)[nH]n1	0.96	·	·	4	2*	-102	-14
O=C(CN1CCN(C(=O)N2CCCCC2)CC1)Nc1ccc(F)cc1	1.1	1	-4	-9	2.3*	-127	-97*
CCOC(=O)c1ccc(NC(=O)c2nc[nH]c2C(=O)NCCCCCNC(=O)OC(C)(C)C)cc1	1.1	·	·	-7	2.3*	-128	7
FC(F)(F)c1ccc(NC(=S)NCc2ccccc2)cc1	2*	0.9	13	-100	1.1	-10	·
CC1=NN(c2ccccc2)C(=O)/C1=C/N(C)C	1.1	·	·	-6	0.93	7	·
CCOc1cc(/C=C2/C(=O)NN(c3cccc(Cl)c3)C2=O)ccc1O	0.83	·	·	16	0.67	33	·
Cc1ccc(-n2c(Cc3ccccc3)nnc2SCC(=O)NNC(=O)Cc2ccccc2)cc1	0.99	1.6	-57	1	2*	-100	-1
COc1ccc(C)cc1NC(=S)NNC(=O)c1ccccc1Cl	0.86	1.3	-32	14	2.1*	-110	2
O=C(Nc1ccc(S(=O)(=O)Nc2ncccn2)cc1)c1ccccc1Br	0.94	·	·	6	0.84	16	·
O=C(O)/C(=C\c1ccccc1)c1ccc2ccccc2c1	1.1	·	·	-5	0.62	38*	6
COc1ccc(C(=O)Nc2cccc(C)c2)cc1S(=O)(=O)N1CCOCC1	0.98	1.1	-6	2	0.87	13	·
Cc1ccccc1CN1CCN(C(=O)c2ccc(F)cc2)CC1	1.1	·	·	-6	1.2	-16	·
CN(C)c1ccc(N=Nc2cccc(F)c2)cc1	0.88	·	·	12	0.95	5	·
SMILES	mIAP activ	bIAP activator	bIAP inh	mIAP block	hIAP act	hIAP inh	hIAP act confirm
Cc1ccc(NC(=O)c2[nH]cnc2C(=O)NN)cc1	0.97	1.3	-26	2	2.1*	-111	2
O=C(CCCSc1nc(-c2ccco2)cc(C(F)(F)F)n1)NCc1cccs1	0.95	0.9	7	5	0.63	37*	-29
Cc1cc(=O)[nH]c(-n2[nH]c3c(c2=O)CCCC3)n1	0.81	1.5	-49	19	2.3*	-133	56
COc1ccc(OC)c(NC(=O)c2cc(-c3ccc(C)cc3O)n[nH]2)c1	1	1.4	-37	-4	2.2*	-116	-36
Cc1cc(C)c(NC(=O)CN2C(=O)CC(C)S(=O)(=O)c3ccccc32)c(C)c1 (centres undefined)	0.99	·	·	1	1.3	-32	·
CN(Cc1ccccc1)C(=O)c1[nH]cnc1C(=O)NCc1ccccc1	0.94	·	·	6	1.2	-23	·
Oc1ccc(/C=N\Nc2cc(N3CCOCC3)nc(N3CCOCC3)n2)c(O)c1	0.85	1.1	-8	15	0.9	10	·
CCc1ccc(-c2cc(C(=O)N/N=C/c3ccccn3)[nH]n2)cc1	1	1	-1	-3	1.7	-72	·
Cc1ccc(-n2c(-c3cccnc3)n[nH]c2=S)c(C)c1	0.94	0.9	14	6	3*	-200	15
COc1ccc(OC)c(/C=N/NC(=O)c2[nH]ncc2Br)c1	1.1	·	·	-6	1.7	-69	·
CCOC(=O)CNC(=O)c1cc(-c2ccccn2)nc2c(C)c(Cl)ccc12	1	1	-4	-1	1.1	-12	·
S=C(NCc1ccccn1)Nc1cccc(Cl)c1	1.2	1	4	-17	0.94	6	·
Cc1ccc(N(CC(N)=O)C2SC(=O)N(C)C2=O)cc1 (centres undefined)	0.91	1.1	-6	9	0.35	65*	-76
CCOC(=O)CNC(=O)c1ccc(Br)s1	1.1	·	·	-5	0.93	7	·
O=C1C=C(N2CCOCC2)c2ccccc2C1=O	1	·	·	-4	0.55	45*	3
O=C(N/N=C/c1c(F)cccc1Cl)c1cc(C2CC2)[nH]n1	1	·	·	-1	2*	-105	38
CCN1/C(=C/c2ccc3cc(C)ccc3[n+]2CC)Sc2ccccc21	0.66	1.2	-23	34	0.63	37*	9
Cn1cc(C(=O)N2CCc3ccccc32)cn1	0.87	0.9	10	13	2.1*	-111	2
O=C(CNC(=S)N(CCCN1CCOCC1)Cc1cccs1)NCc1ccccc1Cl	1	·	·	-1	2.1*	-110	14
CCCCOc1cccc(C2/C(=C(\O)c3ccc4c(c3)OCCO4)C(=O)C(=O)N2CCN2CCOCC2)c1 (centres undefined)	1	·	·	-1	0.58	42*	-91*
C=CCN1C(=O)/C(=C\C=C2\N(C)c3ccccc3C2(C)C)SC1=S	0.61	0.9	14	38	0.54	46*	-267*
